From ChEMBL document CHEMBL4145668, “Dipeptide Prodrugs of the Glutamate Modulator Riluzole” (ACS Med Chem Lett, 2018)
One block for each compound: values may come before it. Calls of active or inactive are those of the source. The rule behind the calls is not given here.

Tests used:
Homo sapiens [1] = assay: Antitumor activity against human C8161 cells xenografted in mouse assessed as tumor growth inhibition at 7.5 mg/kg, po administered once daily via gavage for 21 days measured at 7 days interval during compound dosing; assay type: functional, organism-based
In short: (§1)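 Nude mice were inoculated in the flank with 10^6 human C8161 melanoma cells. When tumors reached 40 mm3, the mice were randomized into groups of similar tumor volume. Vehicle was DMSO. Dosing was daily by oral gavage for 21 days, and tumor growth was followed.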

[2] = Prodrug conversion in simulated gastric fluid assessed as riluzole formation by measuring compound half life at 0.01 mg/ml by LC/MS analysis; assay type: ADME; details: simulated gi fluid
In short: (§2)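 Each prodrug was incubated in pH 7.4 buffer, fresh rat serum, simulated gastric fluid or simulated intestinal fluid. Prodrug disappearance was followed for up to 2-4 h to derive a half-life in hours.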

[3] = Prodrug conversion in simulated intestinal fluid assessed as riluzole formation by measuring compound half life at 0.01 mg/ml by LC/MS analysis; assay type: ADME; details: simulated gi fluid; in short: as §2
[4] = Prodrug conversion in pH 7.4 buffer assessed as riluzole formation by measuring compound half life; assay type: physicochemical; in short: as §2
[5] = Prodrug conversion in rat serum assessed as riluzole formation by measuring compound half life; assay type: ADME, cell-free; in short: as §2
Rattus norvegicus [6] = assay: Tmax in Sprague-Dawley rat assessed as riluzole level at 14.6 mg/kg, po measured up to 8 hrs; assay type: ADME, organism-based; details: in vivo
In short: (§3)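 Male Sprague-Dawley rats received a single oral dose. Plasma prodrug and riluzole levels were monitored up to eight hours after dosing.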

[7] = Apparent permeability across apical to basolateral side in human Caco2 cells; assay type: ADME, cell-based; details: Caco-2
In short: (§4)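 Bidirectional transport across Caco-2 monolayers was measured as Papp A-B and Papp B-A in nm/s. Efflux ratio was calculated as B-A over A-B.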

[8] = Apparent permeability across basolateral to apical side in human Caco2 cells; assay type: ADME, cell-based; details: Caco-2; in short: as §4
Rattus norvegicus [9] = assay: Oral bioavailability in Sprague-Dawley rat at 14.6 mg/kg; assay type: ADME, organism-based; details: in vivo; in short: as §3
Rattus norvegicus [10] = assay: Tmax in Sprague-Dawley rat assessed as riluzole level at 2.8 mg/kg, iv measured up to 8 hrs; assay type: ADME, organism-based; details: in vivo
[11] = Prodrug conversion in rat liver microsomes assessed as riluzole formation by measuring half life; assay type: ADME, microsome
In short: (§5)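 Prodrug stability was tested in human, mouse, rat and dog liver microsomes, and a half-life in minutes was reported.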

Rattus norvegicus [12] = assay: Cmax in Sprague-Dawley rat assessed as riluzole level at 2.8 mg/kg, iv measured up to 8 hrs; assay type: ADME, organism-based; parameters: dose 2.8 mg/kg, route intravenous; details: in vivo
Rattus norvegicus [13] = assay: Cmax in Sprague-Dawley rat assessed as riluzole level at 14.6 mg/kg, po measured up to 8 hrs; assay type: ADME, organism-based; parameters: dose 14.6 mg/kg, route oral; details: in vivo; in short: as §3
[14] = Prodrug conversion in dog liver microsomes assessed as riluzole formation by measuring half life; assay type: ADME, Canis lupus familiaris, microsome; in short: as §5
[15] = Prodrug conversion in human liver microsomes assessed as riluzole formation by measuring half life; assay type: ADME, microsome; in short: as §5
[16] = Cmax in Sprague-Dawley rat at 2.8 mg/kg, iv; assay type: ADME, organism-based; parameters: dose 2.8 mg/kg, route intravenous; details: in vivo
Rattus norvegicus [17] = assay: Half life in Sprague-Dawley rat assessed as riluzole level at 2.8 mg/kg, iv measured up to 8 hrs; assay type: ADME, organism-based; details: in vivo
[18] = Prodrug conversion in mouse liver microsomes assessed as riluzole formation by measuring half life; assay type: ADME, microsome; in short: as §5
CYP3A4 [19] = target: T1, CYP3A4 (Homo sapiens, UniProt P08684); assay: Inhibition of CYP3A4 (unknown origin) at 10 uM using testosterone as substrate relative to control; assay type: ADME; details: probe testosterone
T1 sequence (P08684 whole entry): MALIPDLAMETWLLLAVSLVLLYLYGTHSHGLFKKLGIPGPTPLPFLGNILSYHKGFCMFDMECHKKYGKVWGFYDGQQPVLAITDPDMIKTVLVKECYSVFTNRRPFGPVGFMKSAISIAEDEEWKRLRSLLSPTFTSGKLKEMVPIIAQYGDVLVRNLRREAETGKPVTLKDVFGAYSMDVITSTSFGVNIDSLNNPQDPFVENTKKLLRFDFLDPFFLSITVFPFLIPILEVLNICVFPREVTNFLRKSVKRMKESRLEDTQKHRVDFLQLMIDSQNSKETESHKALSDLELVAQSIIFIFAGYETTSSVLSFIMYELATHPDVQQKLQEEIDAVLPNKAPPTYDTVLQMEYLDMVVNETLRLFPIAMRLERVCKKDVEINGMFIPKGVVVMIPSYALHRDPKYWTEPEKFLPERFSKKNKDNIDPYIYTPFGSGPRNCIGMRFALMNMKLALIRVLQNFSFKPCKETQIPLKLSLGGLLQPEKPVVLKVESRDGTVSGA

[20] = Tmax in Sprague-Dawley rat at 2.8 mg/kg, iv; assay type: ADME, organism-based; details: in vivo
[21] = Efflux ratio of apparent permeability […] in human Caco2 cells; assay type: ADME, cell-based; details: Caco-2
[22] = Prodrug conversion in mouse plasma xenografted with human C8161 cells assessed as riluzole formation at 4.9 to 14.8 mg/kg, po administered via gavage measured 2 hrs post dose; assay type: ADME, organism-based; details: in vivo
In short: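 In C8161 xenograft-bearing nude mice given daily oral gavage doses, plasma was sampled from selected animals 2 hours post dosing to check riluzole exposure.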

Rattus norvegicus [23] = assay: AUClast in Sprague-Dawley rat assessed as riluzole level at 14.6 mg/kg, po measured up to 8 hrs; assay type: ADME, organism-based; parameters: time < 8 hr, dose 14.6 mg/kg, route oral; details: in vivo; in short: as §3
Rattus norvegicus [24] = assay: AUClast in Sprague-Dawley rat assessed as riluzole level at 2.8 mg/kg, iv measured up to 8 hrs; assay type: ADME, organism-based; parameters: time < 8 hr, dose 2.8 mg/kg, route intravenous; details: in vivo
Homo sapiens [25] = assay: Antitumor activity against human C8161 cells xenografted in mouse assessed as tumor growth inhibition at 4.9 to 14.8 mg/kg, po administered once daily via gavage for 21 days measured at 7 days interval during compound dosing; assay type: functional, organism-based; in short: as §1
CYP3A4 [26] = target: T1, CYP3A4; assay: Inhibition of CYP3A4 (unknown origin) at 10 uM using midazolam as substrate relative to control; assay type: ADME; details: probe midazolam
CYP1A2 = target: T2, CYP1A2 (Homo sapiens, UniProt P05177); assay: Inhibition of CYP1A2 (unknown origin) at 10 uM relative to control; assay type: ADME
T2 sequence (P05177 whole entry): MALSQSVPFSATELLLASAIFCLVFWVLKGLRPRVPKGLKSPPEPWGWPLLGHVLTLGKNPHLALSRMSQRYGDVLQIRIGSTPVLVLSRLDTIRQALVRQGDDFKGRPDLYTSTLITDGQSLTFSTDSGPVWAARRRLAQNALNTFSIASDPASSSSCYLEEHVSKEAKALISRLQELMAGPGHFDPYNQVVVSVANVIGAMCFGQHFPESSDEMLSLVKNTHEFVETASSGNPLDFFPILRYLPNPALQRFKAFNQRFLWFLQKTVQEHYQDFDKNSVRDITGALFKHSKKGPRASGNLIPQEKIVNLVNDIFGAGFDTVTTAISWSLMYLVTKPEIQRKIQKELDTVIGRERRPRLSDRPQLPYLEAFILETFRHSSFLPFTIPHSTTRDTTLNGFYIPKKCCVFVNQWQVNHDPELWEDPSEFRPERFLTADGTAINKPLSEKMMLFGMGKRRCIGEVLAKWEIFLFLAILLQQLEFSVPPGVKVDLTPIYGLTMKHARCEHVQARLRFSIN

CYP2D6 = CYP2D6 (Homo sapiens, UniProt P10635); assay: Inhibition of CYP2D6 (unknown origin) at 10 uM relative to control; assay type: ADME
CYP2D6, sequence (P10635 whole entry): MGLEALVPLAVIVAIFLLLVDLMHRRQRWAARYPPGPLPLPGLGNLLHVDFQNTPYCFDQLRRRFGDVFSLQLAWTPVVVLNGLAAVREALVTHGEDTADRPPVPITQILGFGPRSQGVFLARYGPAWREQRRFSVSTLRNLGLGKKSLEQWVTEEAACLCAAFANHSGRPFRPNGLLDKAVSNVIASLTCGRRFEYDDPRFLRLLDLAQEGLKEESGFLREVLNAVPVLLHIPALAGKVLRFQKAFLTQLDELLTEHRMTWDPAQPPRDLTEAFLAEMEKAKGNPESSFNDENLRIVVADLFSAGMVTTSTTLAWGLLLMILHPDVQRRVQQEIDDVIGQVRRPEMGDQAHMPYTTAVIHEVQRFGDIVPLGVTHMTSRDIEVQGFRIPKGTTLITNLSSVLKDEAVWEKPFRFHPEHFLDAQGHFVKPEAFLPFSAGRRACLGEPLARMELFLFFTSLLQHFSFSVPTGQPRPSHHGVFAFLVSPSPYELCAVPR

Structure (SMILES): Nc1nc2ccc(OC(F)(F)F)cc2s1
TGI (Homo sapiens [1]): Active

Structure (SMILES): CC(C)(C)NCC(=O)N1CCC[C@@H]1C(=O)Nc1nc2ccc(OC(F)(F)F)cc2s1
t1/2 [4]: > 24 h
t1/2 [5]: > 2 h

Structure (SMILES): CC(C)(C)NCC(=O)NC(C)(C)C(=O)Nc1nc2ccc(OC(F)(F)F)cc2s1
t1/2 [2]: > 4 h
t1/2 [3]: > 4 h
t1/2 [4]: > 2 h
t1/2 [5]: > 2 h

Structure (SMILES): CC(C)(NC(=O)CN)C(=O)Nc1nc2ccc(OC(F)(F)F)cc2s1
t1/2 [2]: > 4 h
t1/2 [3]: < 1 h
t1/2 [5]: 2 h

Structure (SMILES): NCC(=O)N1CCC[C@@H]1C(=O)Nc1nc2ccc(OC(F)(F)F)cc2s1
t1/2 [2]: 2.5 h
t1/2 [3]: < 1 h
t1/2 [4]: 0.2 h
t1/2 [5]: 0.25 h

More lines, main results first:

t1/2 [2]: > 4 h
t1/2 [3]: < 1 h
t1/2 [4]: < 0.25 h
t1/2 [5]: < 0.25 h
Structure (SMILES): CCNCC(=O)N(C)CC(=O)Nc1nc2ccc(OC(F)(F)F)cc2s1

t1/2 [2]: > 4 h
t1/2 [3]: > 4 h
t1/2 [4]: > 24 h
t1/2 [5]: > 2 h
Structure (SMILES): CC(C)NCC(=O)N(C)CC(=O)Nc1nc2ccc(OC(F)(F)F)cc2s1

Tmax (Rattus norvegicus [6]): 8 h
Papp A→B [7]: 1.38 ×10⁻⁶ cm/s
Papp B→A [8]: 2.41 ×10⁻⁶ cm/s
F (Rattus norvegicus [9]): 70%
t1/2 [2]: > 4 h
t1/2 [3]: > 4 h
Tmax (Rattus norvegicus [10]): 0.78 h
t1/2 [11]: > 1 h
Cmax (Rattus norvegicus [12]): 187 ng/mL
Cmax (Rattus norvegicus [13]): 1587 ng/mL
t1/2 [14]: > 1 h
t1/2 [15]: > 1 h
Cmax [16]: 1730 ng/mL
t1/2 (Rattus norvegicus [17]): 7.83 h
t1/2 [18]: > 1 h
inhibition at 10 µM (CYP3A4 [19]): < 10%
t1/2 [4]: > 24 h
Tmax [20]: 0 h
efflux ratio [21]: 1.7
t1/2 [5]: > 2 h
Drug metabolism [22]: Metabolite_Detected
AUClast (Rattus norvegicus [23]): 20518 ng·h/mL
AUClast (Rattus norvegicus [24]): 1137 ng·h/mL
inhibition at 10 µM (CYP3A4 [26]): < 10%
inhibition at 10 µM (CYP1A2): < 10%
inhibition at 10 µM (CYP2D6): < 10%
Structure (SMILES): CN(CC(=O)Nc1nc2ccc(OC(F)(F)F)cc2s1)C(=O)CNC(C)(C)C
TGI (Homo sapiens [25]): Active

t1/2 [2]: > 4 h
t1/2 [3]: < 1 h
t1/2 [4]: < 0.1 h
t1/2 [5]: < 0.1 h
Structure (SMILES): CNCC(=O)N(C)CC(=O)Nc1nc2ccc(OC(F)(F)F)cc2s1

t1/2 [4]: < 0.1 h
t1/2 [5]: < 0.1 h
Structure (SMILES): CN(CC(=O)Nc1nc2ccc(OC(F)(F)F)cc2s1)C(=O)CN
